In brackets after ≈: the same amount, converted by molar mass.
Key:
[1] = Half life of healthy human; format: ADME, organism-based; conditions: in vivo
[2] = Plasma protein binding in human; format: ADME, cell-free; conditions: read-out: PPB (converted)
Serum = assay: Drug level in serum of healthy human; format: ADME, cell-free
Staphylococcus aureus [3] = assay: Antimicrobial activity against vancomycin-intermediate Staphylococcus aureus isolate MU50 assessed as bacterial count at 8 times MIC after 24 hrs by colony counting method; format: functional
Summary of the method: (§1)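 24-h time-kill run in triplicate in supplemented Mueller-Hinton broth (12.5 μg/ml Mg, 25 μg/ml Ca), adjusted to 1.1–1.3 mM Ca for daptomycin. […] Samples were taken at 0, 1, 4, 8 and 24 h and counted on BHI agar after 24 h at 35°C. Value is log10 CFU/ml change from baseline at 24 h.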

Staphylococcus aureus [4] = assay: Antimicrobial activity against vancomycin-intermediate Staphylococcus aureus isolate NJ992 assessed as bacterial count at 4 times MIC after 24 hrs by colony counting method; format: functional; summary of the method: as §1
Staphylococcus aureus [5] = assay: Antimicrobial activity against vancomycin-resistant Staphylococcus aureus isolate MI assessed as bacterial count at 32 times MIC after 24 hrs by colony counting method; format: functional
Summary of the method: (§2)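 Time-kill in triplicate. Mid-exponential culture (OD600 ~0.3) diluted in supplemented Mueller-Hinton broth to 5 × 10^6 CFU/ml. Daptomycin was run at physiologic calcium, 1.1 to 1.3 mM. […] Samples at 0, 1, 4, 8 and 24 h were diluted in cold saline or vacuum filtered, then spiral-plated on BHI agar for 24 h at 35°C. Value is the log10 CFU/ml change from baseline at 24 h.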

Staphylococcus aureus [6] = assay: Antimicrobial activity against vancomycin-resistant Staphylococcus aureus isolate MI assessed as bacterial count at 8 times MIC after 24 hrs by colony counting method; format: functional; summary of the method: as §2
Staphylococcus aureus [7] = assay: Antimicrobial activity against vancomycin-resistant Staphylococcus aureus isolate PA assessed as bacterial count at 32 times MIC after 24 hrs by colony counting method; format: functional; summary of the method: as §2
Staphylococcus aureus [8] = assay: Antimicrobial activity against vancomycin-intermediate Staphylococcus aureus isolate MU50 assessed as bacterial count at 32 times MIC after 24 hrs by colony counting method; format: functional; summary of the method: as §1
Staphylococcus aureus [9] = assay: Antimicrobial activity against vancomycin-intermediate Staphylococcus aureus isolate NJ992 assessed as bacterial count at 16 times MIC after 24 hrs by colony counting method; format: functional; summary of the method: as §1
Staphylococcus aureus [10] = assay: Antimicrobial activity against vancomycin-resistant Staphylococcus aureus isolate MI assessed as bacterial count at 16 times MIC after 24 hrs by colony counting method; format: functional; summary of the method: as §2
Staphylococcus aureus [11] = assay: Antimicrobial activity against vancomycin-resistant Staphylococcus aureus isolate MI after 24 hrs by microdilution method; format: functional
Summary of the method: (§3)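 Broth microdilution per CLSI, inoculum 5 × 10^5 CFU/ml, Mueller-Hinton broth with 12.5 μg/ml magnesium and 25 μg/ml calcium (SMHB). Daptomycin was instead tested in SMHB at physiologic calcium (final 1.1 to 1.3 mM). Incubation 24 h at 35°C; MIC read; run in duplicate. MBC from 5-μl samples of clear wells plated on BHI agar, 24 h at 35°C.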

Staphylococcus aureus [12] = assay: Antimicrobial activity against vancomycin-intermediate Staphylococcus aureus isolate MU50 assessed as bacterial count at 16 times MIC after 24 hrs by colony counting method; format: functional; summary of the method: as §2
Staphylococcus aureus [13] = assay: Antimicrobial activity against vancomycin-resistant Staphylococcus aureus isolate PA assessed as bacterial count at 16 times MIC after 24 hrs by colony counting method; format: functional; summary of the method: as §2
[14] = tested on: Staphylococcus haemolyticus; assay: Antimicrobial activity against vancomycin-intermediate Staphylococcus haemolyticus after 24 hrs by microdilution method; format: functional
Summary of the method: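 CLSI broth microdilution in supplemented Mueller-Hinton broth (12.5 μg/ml Mg, 25 μg/ml Ca), with Ca adjusted to 1.1–1.3 mM for daptomycin. Inoculum was 5 × 10^5 CFU/ml, incubated 24 h at 35°C, done in duplicate. For MBC, clear wells were plated on BHI agar and read after 24 h at 35°C.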

Staphylococcus aureus [15] = assay: Antimicrobial activity against vancomycin-resistant Staphylococcus aureus isolate PA assessed as bacterial count at 4 times MIC after 24 hrs by colony counting method; format: functional; summary of the method: as §2
Staphylococcus aureus [16] = assay: Antimicrobial activity against vancomycin-intermediate Staphylococcus aureus isolate MU50 after 24 hrs by microdilution method; format: functional; conditions: isolate MU50, 24 h; summary of the method: as §3
Staphylococcus aureus [17] = assay: Antimicrobial activity against vancomycin-resistant Staphylococcus aureus isolate PA after 24 hrs by microdilution method; format: functional; summary of the method: as §3
Staphylococcus aureus [18] = assay: Antimicrobial activity against vancomycin-intermediate Staphylococcus aureus isolate NJ992 assessed as bacterial count at 8 times MIC after 24 hrs by colony counting method; format: functional; summary of the method: as §1
Staphylococcus aureus [19] = assay: Antimicrobial activity against vancomycin-resistant Staphylococcus aureus isolate NY after 24 hrs by microdilution method; format: functional; summary of the method: as §3
Staphylococcus aureus [20] = assay: Antimicrobial activity against vancomycin-resistant Staphylococcus aureus isolate MI assessed as bacterial count at 4 times MIC after 24 hrs by colony counting method; format: functional; summary of the method: as §2
Staphylococcus aureus [21] = assay: Antimicrobial activity against vancomycin-intermediate Staphylococcus aureus isolate NJ992 after 24 hrs by microdilution method; format: functional; conditions: isolate NJ992, 24 h; summary of the method: as §3
Staphylococcus aureus [22] = assay: Antimicrobial activity against vancomycin-resistant Staphylococcus aureus isolate PA assessed as bacterial count at 8 times MIC after 24 hrs by colony counting method; format: functional; summary of the method: as §2
Staphylococcus aureus [23] = assay: Antimicrobial activity against vancomycin-intermediate Staphylococcus aureus isolate NJ992 assessed as bacterial count at 32 times MIC after 24 hrs by colony counting method; format: functional; summary of the method: as §1
Staphylococcus aureus [24] = assay: Antimicrobial activity against vancomycin-heteroresistant Staphylococcus aureus after 24 hrs by microdilution method; format: functional; summary of the method: as §3
Staphylococcus aureus [25] = assay: Antimicrobial activity against vancomycin-intermediate Staphylococcus aureus isolate MU50 assessed as bacterial count at 4 times MIC after 24 hrs by colony counting method; format: functional; summary of the method: as §1
Staphylococcus aureus [26] = assay: Antimicrobial activity against vancomycin-intermediate Staphylococcus aureus after 24 hrs by microdilution method; format: functional; summary of the method: as §3
Staphylococcus aureus [27] = assay: Antimicrobial activity against methicillin-resistant Staphylococcus aureus infected in patient with complicated skin and skin structure infections assessed as cure rate; format: functional
[28] = Staphylococcus haemolyticus, 24 h

Row | SMILES | log10CFU/ml (Staphylococcus aureus [3]) | log10CFU/ml (Staphylococcus aureus [4]) | log10CFU/ml (Staphylococcus aureus [8]) | log10CFU/ml (Staphylococcus aureus [9]) | MBC (Staphylococcus aureus [11]) | MIC (Staphylococcus aureus [11]) | log10CFU/ml (Staphylococcus aureus [12]) | MBC50 [14] | MBC90 [14] | MBC [14, 28] | MIC50 [14, 28] | MIC90 [14, 28] | MBC (Staphylococcus aureus [16]) | MBC (Staphylococcus aureus [17]) | log10CFU/ml (Staphylococcus aureus [18]) | MBC (Staphylococcus aureus [19]) | MIC (Staphylococcus aureus [19]) | MBC (Staphylococcus aureus [21]) | MIC (Staphylococcus aureus [21]) | log10CFU/ml (Staphylococcus aureus [23]) | further results
1 | CN[C@H](CC(C)C)C(=O)N[C@H]1C(=O)N[C@@H](CC(N)=O)C(=O)N[C@H]2C(=O)N[C@H]3C(=O)N[C@H](C(=O)N[C@H](C(=O)NCCCO/N=C(\C(=O)N[C@@H]4C(=O)N5C(C(=O)[O-])=C(C[n+]6ccccc6)CS[C@H]45)c4nc(N)sc4Cl)c4cc(O)cc(O)c4-c4cc3ccc4O)[C@H](O)c3ccc(c(Cl)c3)Oc3cc2cc(c3O[C@@H]2O[C@H](CO)[C@@H](O)[C@H](O)[C@H]2O[C@H]2C[C@](C)(N)[C@H](O)[C@H](C)O2)Oc2ccc(cc2Cl)[C@H]1O | – | – | – | – | – | – | – | – | – | – | – | – | – | – | – | – | – | – | – | – | half-life [1]: 6.8 h; fraction unbound [2]: 0.51; Drug uptake (Serum): 4.65 µg/mL
2 | CC(=O)NC[C@H]1CN(c2ccc(N3CCOCC3)c(F)c2)C(=O)O1 [LINEZOLID] | 3.26 | 2.13 | 4.8 | 3.98 | 16 µg/mL (≈ 47.4 µM) | 1 µg/mL (≈ 2.96 µM) | 4.25 | 8 µg/mL (≈ 23.7 µM) | 32 µg/mL (≈ 94.9 µM) | 1 µg/mL (≈ 2.96 µM) | 2 µg/mL (≈ 5.93 µM) | 2 µg/mL (≈ 5.93 µM) | 32 µg/mL (≈ 94.9 µM) | 4 µg/mL (≈ 11.9 µM) | 3.66 | 0.5 µg/mL (≈ 1.48 µM) | 0.25 µg/mL (≈ 0.741 µM) | 2 µg/mL (≈ 5.93 µM) | 1 µg/mL (≈ 2.96 µM) | 4.89 | log10CFU/ml (Staphylococcus aureus [5]): 4.52; log10CFU/ml (Staphylococcus aureus [6]): 1.55; log10CFU/ml (Staphylococcus aureus [7]): 4.95; log10CFU/ml (Staphylococcus aureus [10]): 3.64; log10CFU/ml (Staphylococcus aureus [13]): 4.24; log10CFU/ml (Staphylococcus aureus [15]): 3.24; MIC (Staphylococcus aureus [16]): 1 µg/mL (≈ 2.96 µM); log10CFU/ml (Staphylococcus aureus [20]): 1.31; log10CFU/ml (Staphylococcus aureus [22]): 4.2; MBC (Staphylococcus aureus [24]; Staphylococcus aureus, 24 h): 1 µg/mL (≈ 2.96 µM); MIC50 (Staphylococcus aureus [24]; Staphylococcus aureus, 24 h): 2 µg/mL (≈ 5.93 µM); MIC90 (Staphylococcus aureus [24]; Staphylococcus aureus, 24 h): 2 µg/mL (≈ 5.93 µM); log10CFU/ml (Staphylococcus aureus [25]): 3.19; MBC50 (Staphylococcus aureus [26]): 8 µg/mL (≈ 23.7 µM); MBC90 (Staphylococcus aureus [26]): 32 µg/mL (≈ 94.9 µM); MBC (Staphylococcus aureus [26]; Staphylococcus aureus, 24 h): 1 µg/mL (≈ 2.96 µM); MIC50 (Staphylococcus aureus [26]; Staphylococcus aureus, 24 h): 2 µg/mL (≈ 5.93 µM); MIC90 (Staphylococcus aureus [26]; Staphylococcus aureus, 24 h): 2 µg/mL (≈ 5.93 µM)
3 | CN[C@H](CC(C)C)C(=O)N[C@H]1C(=O)N[C@@H](CC(N)=O)C(=O)N[C@H]2C(=O)N[C@H]3C(=O)N[C@H](C(=O)N[C@H](C(=O)O)c4cc(O)cc(O)c4-c4cc3ccc4O)[C@H](O)c3ccc(c(Cl)c3)Oc3cc2cc(c3O[C@@H]2O[C@H](CO)[C@@H](O)[C@H](O)[C@H]2O[C@H]2C[C@](C)(N)[C@H](O)[C@H](C)O2)Oc2ccc(cc2Cl)[C@H]1O [VANCOMYCIN] | 3.32 | 2.88 | 4.41 | 4.58 | > 2050 µg/mL | 1020 µg/mL (≈ 707 µM) | 4.48 | 4 µg/mL (≈ 2.76 µM) | 8 µg/mL (≈ 5.52 µM) | 4 µg/mL (≈ 2.76 µM) | 4 µg/mL (≈ 2.76 µM) | 8 µg/mL (≈ 5.52 µM) | 4 µg/mL (≈ 2.76 µM) | 64 µg/mL (≈ 44.2 µM) | 4.3 | 128 µg/mL (≈ 88.3 µM) | 64 µg/mL (≈ 44.2 µM) | 8 µg/mL (≈ 5.52 µM) | 8 µg/mL (≈ 5.52 µM) | 4.79 | MIC [14, 28]: 4 µg/mL (≈ 2.76 µM); MIC (Staphylococcus aureus [17]): 32 µg/mL (≈ 22.1 µM); Activity (Staphylococcus aureus [27]): 91.9%; MBC50 (Staphylococcus aureus [24]): 4 µg/mL (≈ 2.76 µM); MBC90 (Staphylococcus aureus [24]): 8 µg/mL (≈ 5.52 µM); MBC (Staphylococcus aureus [24]; Staphylococcus aureus, 24 h): 4 µg/mL (≈ 2.76 µM); MIC (Staphylococcus aureus [24]; Staphylococcus aureus, 24 h): 4 µg/mL (≈ 2.76 µM); MIC50 (Staphylococcus aureus [24]; Staphylococcus aureus, 24 h): 4 µg/mL (≈ 2.76 µM); MIC90 (Staphylococcus aureus [24]; Staphylococcus aureus, 24 h): 8 µg/mL (≈ 5.52 µM); log10CFU/ml (Staphylococcus aureus [25]): 2.71; MBC50 (Staphylococcus aureus [26]): 4 µg/mL (≈ 2.76 µM); MBC90 (Staphylococcus aureus [26]): 8 µg/mL (≈ 5.52 µM); MBC (Staphylococcus aureus [26]; Staphylococcus aureus, 24 h): 4 µg/mL (≈ 2.76 µM); MIC (Staphylococcus aureus [26]; Staphylococcus aureus, 24 h): 4 µg/mL (≈ 2.76 µM); MIC50 (Staphylococcus aureus [26]; Staphylococcus aureus, 24 h): 4 µg/mL (≈ 2.76 µM); MIC90 (Staphylococcus aureus [26]; Staphylococcus aureus, 24 h): 8 µg/mL (≈ 5.52 µM)

— ChEMBL document CHEMBL1687766, “In vitro activity of the new multivalent glycopeptide-cephalosporin antibiotic TD-1792 against vancomycin-nonsusceptible Staphylococcus isolates” (Antimicrob Agents Chemother, 2010)
